Sampled rows, rich in hits. Any-hit rate of the full collection: about 1.5%.
Runt-SMMHC FRET = inhibitors of RUNX1 Runt–CBFb-SMMHC binding, primary screen, biochemical, FRET, Cerulean-Runt, Venus-CBFb-SMMHC, uHTS; Cerulean-Runt/Venus-CBFb-SMMHC FRET ratio 530/480, 1 h; inhibition, % at 20 µM; hit rate 0.74% among 220,000; AID 1434, 2008;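 active = mean inhibition across duplicate retests at 20 µM reaching about 50%, limit read from the data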;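 note: inhibitors lower the FRET ratio by blocking Runt binding to CBFb-SMMHC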
Target sequence (Q01196 whole entry, looked up): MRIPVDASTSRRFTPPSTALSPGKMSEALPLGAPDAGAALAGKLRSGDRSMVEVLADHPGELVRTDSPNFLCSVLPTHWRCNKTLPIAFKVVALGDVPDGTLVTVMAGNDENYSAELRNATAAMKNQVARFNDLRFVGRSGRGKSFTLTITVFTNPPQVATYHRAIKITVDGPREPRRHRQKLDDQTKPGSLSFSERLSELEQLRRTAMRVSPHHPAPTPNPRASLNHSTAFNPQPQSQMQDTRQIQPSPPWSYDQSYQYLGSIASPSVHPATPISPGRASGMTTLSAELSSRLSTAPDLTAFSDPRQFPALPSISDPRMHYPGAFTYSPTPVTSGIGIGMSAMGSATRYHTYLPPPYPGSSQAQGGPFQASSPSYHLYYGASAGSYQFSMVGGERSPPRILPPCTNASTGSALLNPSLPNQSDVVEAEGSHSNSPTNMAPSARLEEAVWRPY
Target sequence (Q13951 whole entry, looked up): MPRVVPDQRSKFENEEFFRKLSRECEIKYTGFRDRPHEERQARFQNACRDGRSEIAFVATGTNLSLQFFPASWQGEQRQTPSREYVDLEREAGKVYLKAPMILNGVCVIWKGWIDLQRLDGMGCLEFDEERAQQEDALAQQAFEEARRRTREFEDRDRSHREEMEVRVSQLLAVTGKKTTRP
Hck-Nef inh = inhibitors of Nef-activated human Hck kinase, primary screen, biochemical, Z-Lyte FRET, 384-well, Hck-YEEI; Recombinant Hck-YEEI plus Nef, Z-Lyte FRET kinase assay; inhibition, % at 20 µM; AID 463187, 2010; hit rate 0.68% among 220,000;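 active = Hck-Nef kinase inhibition above about 50%, limit read from the data; inactive = inhibition below that limit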
RanGTP-Impb inh = inhibitors of RanGTP-importin-beta interaction, primary screen, biochemical, FRET, CFP-Ran, YFP-importin-beta, homogeneous; Ran GTPase (GTP-bound) - importin-beta complex; cell-free CFP-Ran/YFP-importin-beta FRET ratio; inhibition, % (concentration not given with the values); hit rate 1.1% among 300,000; AID 2216, 2009;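 active = more than half of the replicate wells show a fall in the fluorescence ratio signal beyond about 16%, limit read from the data, passing the limit was not always enough; inconclusive = exactly half of the replicate wells pass the set limit; inactive = fewer than half of replicates pass the limit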
Runt-CBFb FRET = inhibitors of RUNX1 Runt–CBFb binding, primary screen, biochemical, FRET, Cerulean-Runt, Venus-CBFb, uHTS. AID 1496, 2009. hit rate 0.46% among 220,000. inhibition, % at 20 µM. Cerulean-Runt/Venus-CBFb FRET ratio 530/480, 1 h. Runt-related transcription factor 1 (Homo sapiens) + Core-binding factor subunit beta …;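 active = inhibition over about 50% at 20 µM in the single-dose screen, limit read from the data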
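Assay system: Cerulean-Runt domain fusion protein, energy donor; Signal: fluorescence energy transfer, 422 nm excitation, 530/480 nm emission; Timing: 1 h compound exposure, room temperature; Control set: unlabeled CBFb; Medium: Tris buffer pH 7.5 with salts and BSA; Compound: single test concentration of 20 µM, 1% DMSO final; Probe or stimulus: Venus-CBFb 100 nM.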
CaV13 ICDI inh = Primary screen for inhibitors of IQ motif and Ca2+-dependent inactivation inhibitor domain binding in CACNA1D, Förster resonance energy transfer in living cells, …. HEK cells, CFP/YFP FRET ICDI-IQ, plate reader, 10 min; percent FRET-ratio fall versus neutral wells. inhibition, % at 12.3 µM. hit rate 0.098% among 340,000. AID 743397;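 active = mean replicate inhibition of at least 30% and at least 1% of replicates passing that level; inconclusive = only one of the two criteria is met; inactive = neither criterion is met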
Numbers stand for hits; - = inactive; ? = inconclusive; . = no result given; + = active, no number.

SMILES | Runt-SMMHC FRET | Hck-Nef inh | RanGTP-Impb inh | Runt-CBFb FRET | CaV13 ICDI inh
CCOC(=O)c1c(NC(=O)CCS(=O)(=O)c2ccccc2)sc2c1CCN(C)C2 | . | . | 126 | . | .
C=CCN1C(=O)C(O)(CC(=O)c2ccc(OC)cc2OC)c2cc(Br)ccc21 (stereo unspecified) | - | - | - | - | -
COc1cc2ccc(=O)oc2c(O)c1OCC=C(C)C | 62 | - | - | 61 | .
Cc1cc(NCCCO)n2c(nc3ccccc32)c1C#N | - | - | 56 | - | -
Cc1cc(C)n(-c2nc3ccccc3nc2Nc2ccc(CC(=O)O)cc2)n1 | - | - | ? | - | -
CCc1nc2ccc(C(=O)NCCc3c[nH]c4ccccc34)cn2c1N(C=O)CCC(C)C | . | . | . | . | 38
O=C1/C(=C/c2cccnc2)SC(=S)N1Cc1ccco1 | . | . | . | . | -
NC(=O)c1c(NC(=O)c2ccccc2)sc2c1CCC2 | . | . | - | . | -
CCOc1cc(/C=C(\C#N)C(=O)Nc2cccc(C(=O)O)c2)ccc1OCc1ccccc1Cl | . | . | 78 | . | -
O=C(Nc1ccc(-c2cnco2)cc1)c1ccccc1 | - | - | - | - | -
CCCn1c(C)cc(C(=O)COC(=O)c2cc(=O)[nH]c3ccccc23)c1C | . | . | . | . | -
COc1ccc(C2=NN(CC(=O)NCc3ccco3)C(=O)CC2)cc1 | - | - | - | - | -
CCOCCCNC(=S)NCCNc1nc2ccc(C)cc2cc1C#N | 111 | - | 31 | 81 | ?
CCCc1nn2c(N)c(/C=C3\C=Nc4ccccc43)c(=O)nc2s1 | - | - | - | - | -
CCCCn1c(CCNC(=O)c2cccs2)nc2ccccc21 | - | - | ? | - | -
Cn1c(N/N=C/c2c[nH]c3ccccc23)nc2ccccc21 | - | - | - | - | -
Clc1cccc(CN2CCN(Cc3nc(CCc4ccccc4)no3)CC2)c1 | - | - | - | - | +
CCC(C)(C)n1nnnc1C(C(C)C)N(CCCO)Cc1cc2cc(C)ccc2[nH]c1=O (stereo unspecified) | - | - | - | - | -
C=CCn1c(CSc2nc3ccccc3s2)nnc1SCC(=O)NCCN1CCOCC1 | - | - | - | - | -
Nc1nc(Cl)cc(NCCc2ccccc2)n1 | - | - | - | - | -
C#CCOc1c(Cl)cc(C2C3=C(CCCC3=O)N(CC(=O)O)C3=C2C(=O)CCC3)cc1OC | . | . | 126.8 | . | -
COC(=O)c1ccc2nc(NC(=O)C(C)C)sc2c1 | - | - | 30 | - | -
Fc1ccc(NC(=S)NCc2cccnc2)cc1 | - | - | 93 | - | -
C=CCn1c(SCC(=O)NCc2ccco2)nc2sc3c(c2c1=O)CCCC3 | - | - | - | - | .
Cc1ccc(-c2nc(CS(=O)(=O)CC(=O)N3CCN(C)CC3)c(C)o2)cc1 | . | . | 158.0 | . | -
SMILES | Runt-SMMHC FRET | Hck-Nef inh | RanGTP-Impb inh | Runt-CBFb FRET | CaV13 ICDI inh
O=C(CN1C(=O)NC2(CCCCC2)C1=O)Oc1ccc2c(C(F)(F)F)cc(=O)oc2c1 | . | . | 33 | . | -
O=C(O)c1ccc2c(c1)C(=O)/C(=C/c1ccccc1)C2=O | - | - | - | - | -
Cc1ccccc1C(=O)N=c1c(C#N)cc2c(=O)n3cccc(C)c3nc2n1Cc1ccco1 | 58 | - | 110 | 124 | .
O=C(OCC1COc2ccccc2O1)c1c(F)cccc1F (stereo unspecified) | - | - | - | - | .
C/C(=N\NC(=O)COc1cccc(Cl)c1)c1ccc2c(c1)OCCO2 | - | - | - | - | -
CCN(CC)S(=O)(=O)c1ccc(C(=O)OC2CCCCC2CN(C)C)cc1 (stereo unspecified) | - | - | 26 | - | .
N#C/C(=C/c1ccc(N2CCCCCC2)o1)c1ccc(F)cc1 | . | - | 27 | . | .
CC1(C)c2ssc(=S)c2-c2ccccc2N1C(=O)c1ccco1 | - | - | - | 122 | -
Cc1cc2c(C)cc(=O)oc2c2c1NCCC2 | 60 | 97 | - | - | 33
O=C(NCCc1ccccc1)c1cccnc1N1CCCCCC1 | - | - | - | - | -
N=c1c(C(=O)NCCN2CCOCC2)cc2c(=O)n3ccccc3nc2n1Cc1ccc(F)cc1 | . | . | 127.4 | . | -
O=C(NS(=O)(=O)c1ccc(Cl)s1)c1ccccc1 | . | . | - | . | 46.2
CCN(CC)c1ccc2cc(C=O)c(=O)oc2c1 | 60.5 | - | 125.6 | - | -
Cc1nc(S/C(=C/c2ccc(-c3cc(Cl)ccc3C)o2)C(=O)O)n[nH]1 | - | - | - | - | -
CCCN1CCc2c(sc(NC(=O)c3ccc(S(=O)(=O)N4CCCC4)cc3)c2C(N)=O)C1 | . | . | - | . | .
O=C(NCc1ccco1)c1ccc2nc3sc4c(c3c(=O)n2c1)CCCC4 | 63 | - | 62 | 63 | .
Cc1cc(C)c2c(N)c(-c3nc4ccccc4[nH]3)sc2n1 | - | - | 21 | - | .
COc1ccc(-c2cc(C(=O)OCC(=O)Nc3cc(C)on3)c3ccccc3n2)cc1OC | - | - | 90 | - | .
N#C/C(=C/c1ccc(N2CCOCC2)o1)c1ccc(Br)cc1 | - | - | - | - | .
Cc1cccn2c(=O)c3cc(C(=O)NCc4ccco4)c(=N)n(CCc4ccccc4)c3nc12 | 79.3 | - | . | - | 38.9
Cc1cc(NCc2ccccn2)n2c(nc3ccccc32)c1C#N | . | - | 96 | . | -
COc1ccc(N2CCN(c3ncnc4c3[nH]c3ccccc34)CC2)cc1 | - | - | 19 | - | .
CC(C)C(=O)Nc1sc2c(c1C(N)=O)CCN(Cc1ccccc1)C2 | . | . | 134 | . | +
CCC(=O)Nc1c(S(=O)(=O)c2ccccc2)c2nc3ccccc3nc2n1C(C)c1ccccc1 (stereo unspecified) | 75.5 | 75.0 | - | - | -
COC(=O)c1cccc(Nc2c3c(nc4ccccc24)CCC3)c1 | . | . | - | . | -
COc1ccc(Sc2ccc(/C=C3\C(=O)NN(c4ccccc4)C3=O)o2)cc1 | - | - | - | - | -
COC(=O)CCc1sc(NC2CCCCC2)nc1-c1ccc(OC)cc1 | - | - | - | - | -
O=c1[nH]c2ccccc2nc1/C=C/c1ccccc1 | 88 | - | 61 | - | +
